Here are results for eight compounds from ChEMBL document CHEMBL1147099, “In vitro and in vivo antibacterial activities of heteroaryl isothiazolones against resistant gram-positive pathogens” (Antimicrob Agents Chemother, 2007).

Holding throughout (assay type): functional
Experiment [1] deals with Staphylococcus aureus. The experiment can be described thus: Antibacterial activity against ethidium bromide-resistant Staphylococcus aureus BSA678 after 24 hrs by broth microdilution method. To be noted: BSA678, 24 h. The gist of the method: (§1)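 Broth microdilution per CLSI in cation-adjusted Mueller-Hinton II broth, final inoculum approximately 5 × 10^5 CFU/ml. Plates were incubated aerobically at 35 to 37°C for 24 h. MIC was the lowest concentration giving no visible growth. Reserpine, where used, was at a final concentration of 20 μg/ml.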

In experiment [2] the test system is Staphylococcus aureus. The experiment in a line: Antibacterial activity against ethidium bromide-resistant Staphylococcus aureus BSA643 after 24 hrs by broth microdilution method. To be noted: BSA643, 24 h. The gist of the method: as §1
A general note: Dilution methods test growth across graded concentrations, often in twofold steps.

Experiment [3] has as its system Staphylococcus aureus. The experiment can be described thus: Antibacterial activity against […] Staphylococcus aureus ATCC 29213 after 24 hrs by broth microdilution method. As to conditions: ATCC 29213, 24 h. The gist of the method:
as §1

The subject of experiment [4] is Staphylococcus aureus. The experiment in a line: Antibacterial activity against ethidium bromide-resistant Staphylococcus aureus Mu50 after 24 hrs by broth microdilution method. To be noted: Mu50, 24 h. The gist of the method: as §1
In experiment [5] the test system is Clostridioides difficile. The experiment in a line: Antibacterial activity against Clostridium difficile by agar dilution method. The gist of the method: (§2)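 Anaerobes by CLSI agar dilution on brucella agar with hemin, vitamin K and 5% laked sheep blood; inoculum from 24-h enriched blood agar colonies resuspended in brucella broth to 0.5 McFarland. Plates incubated anaerobically at 35–37°C for 48 h.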
A general note: In agar dilution, organisms are placed on agar that contains the substance at set levels.

Experiment [6] has as its system Escherichia coli. The experiment in a line: Antibacterial activity against Escherichia coli after 24 hrs by broth microdilution method. A digest of the protocol: (§3)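 CLSI broth microdilution in cation-adjusted Mueller-Hinton II broth, final inoculum about 5 × 10^5 CFU/ml for most strains; streptococci supplemented with 2–5% lysed horse blood, H. influenzae in Haemophilus test medium. Aerobic incubation at 35–37°C for 24 h; MIC = lowest concentration with no visible growth.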

For experiment [7], the system named is Enterobacter sp. The experiment in a line: Antibacterial activity against Enterobacter sp. The gist of the method: (§4)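 Aerobic isolates run by CLSI broth microdilution in cation-adjusted Mueller-Hinton II broth (streptococci plus 2–5% lysed horse blood), about 5 × 10^5 CFU/ml final; 24 h at 35–37°C aerobically; MIC read as lowest concentration without visible growth.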

For experiment [8], the system named is Bacteroides fragilis. The experiment can be described thus: Antibacterial activity against Bacteroides fragilis by agar dilution method. The gist of the method:
as §2

In experiment [9] the test system is Peptostreptococcus sp. The experiment in a line: Antibacterial activity against Peptostreptococcus sp. by agar dilution method. The gist of the method:
as §2

Experiment [10] concerns Acinetobacter baumannii. The experiment can be described thus: Antibacterial activity against Acinetobacter baumannii after 24 hrs by broth microdilution method. The gist of the method:
as §3

The test system of experiment [11] is Cutibacterium acnes. The experiment in a line: Antibacterial activity against Propionibacterium acnes. A digest of the protocol:
as §2

Experiment [12] concerns Klebsiella pneumoniae. The experiment in a line: Antibacterial activity against Klebsiella pneumoniae. The gist of the method: as §4
Experiment [13] relates to Enterococcus faecalis. The experiment in a line: Antibacterial activity against Enterococcus faecalis. The gist of the method:
as §4

Experiment [14] concerns Staphylococcus aureus. The experiment can be described thus: Antibacterial activity against methicillin-resistant Staphylococcus aureus after 24 hrs by broth microdilution method. A digest of the protocol:
as §1

Experiment [15] concerns Legionella pneumophila. The experiment can be described thus: Antibacterial activity against Legionella pneumophila after 24 hrs by broth microdilution method.
Experiment [16] deals with Moraxella catarrhalis. The experiment in a line: Antibacterial activity against Moraxella catarrhalis after 24 hrs by broth microdilution method. The gist of the method: as §3
Experiment [17] concerns Streptococcus pyogenes. The experiment in a line: Antibacterial activity against Streptococcus pyogenes. A digest of the protocol:
as §4

For experiment [18], the system named is Streptococcus viridans. The experiment can be described thus: Antibacterial activity against Streptococcus viridans after 24 hrs by broth microdilution method. The gist of the method:
as §3

The test system of experiment [19] is Streptococcus pneumoniae. The experiment can be described thus: Antibacterial activity against Streptococcus pneumoniae by agar dilution method.
Experiment [20] deals with Mycoplasmoides pneumoniae. The experiment can be described thus: Antibacterial activity against Mycoplasma pneumoniae after 24 hrs by broth microdilution method.
The subject of experiment [21] is Neisseria meningitidis. The experiment can be described thus: Antibacterial activity against Neisseria meningitidis after 24 hrs by broth microdilution method. The gist of the method:
as §3

For experiment [22], the system named is Staphylococcus aureus. The experiment can be described thus: Antibacterial activity against methicillin-susceptible Staphylococcus aureus after 24 hrs by broth microdilution method. The gist of the method: as §1
Experiment [23] has as its system Enterococcus faecium. The experiment in a line: Antibacterial activity against Enterococcus faecium. A digest of the protocol:
as §4

Experiment [24] concerns Haemophilus influenzae. The experiment in a line: Antibacterial activity against Haemophilus influenzae after 24 hrs by broth microdilution method. A digest of the protocol:
as §3

Experiment [25] concerns Pseudomonas aeruginosa. The experiment can be described thus: Antibacterial activity against Pseudomonas aeruginosa after 24 hrs by broth microdilution method. A digest of the protocol: as §3
Experiment [26] has as its system Neisseria gonorrhoeae. The experiment in a line: Antibacterial activity against Neisseria gonorrhoeae after 24 hrs by broth microdilution method. A digest of the protocol:
as §3

Usually MIC stands for the smallest concentration in the dilution series that meets the test's criterion for growth inhibition.

Molecules are shown by their SMILES. In brackets after ≈: the same amount, converted by molar mass.

For the compound `CO/N=C1\CN(c2nc3c(cc2F)c(=O)c(C(=O)O)cn3C2CC2)CC1CN` (centres undefined) [GEMIFLOXACIN], the MIC in experiment [1] worked out at 64 µg/mL (≈ 164 µM); in experiment [2] it was 32 µg/mL (≈ 82.2 µM); in experiment [3], 0.03 µg/mL (≈ 0.077 µM); in [4], 4 µg/mL (≈ 10.3 µM).
For the compound `C[C@@H](O)[C@H]1C(=O)N2C(C(=O)O)=C(SCCNC=N)C[C@H]12` [IMIPENEM ANHYDROUS], the MIC50 in [5] amounted to 4 µg/mL (≈ 13.4 µM); in experiment [6] it was 0.5 µg/mL (≈ 1.67 µM); in experiment [7] it was 1 µg/mL (≈ 3.34 µM); in [8], 0.25 µg/mL (≈ 0.835 µM); in experiment [9], 0.06 µg/mL (≈ 0.2 µM); in [10], 1 µg/mL (≈ 3.34 µM). For the same compound, the values for the MIC50 in experiment [11] and in experiment [12] were 0.06 µg/mL (≈ 0.2 µM) and 0.5 µg/mL (≈ 1.67 µM), respectively. For the same compound, the MIC90 was 4 µg/mL (≈ 13.4 µM) in experiment [5]; 0.5 µg/mL (≈ 1.67 µM) in experiment [6]; 2 µg/mL (≈ 6.68 µM) in experiment [7]; 0.25 µg/mL (≈ 0.835 µM) in [8]; 0.25 µg/mL (≈ 0.835 µM) in [9]; greater than 16 µg/mL in experiment [10]. In addition, the MIC90 in [11] came out at 0.06 µg/mL (≈ 0.2 µM); in experiment [12], 1 µg/mL (≈ 3.34 µM).
Take `C[C@H]1COc2c(N3CCN(C)CC3)c(F)cc3c(=O)c(C(=O)O)cn1c23.C[C@H]1COc2c(N3CCN(C)CC3)c(F)cc3c(=O)c(C(=O)O)cn1c23.O` [LEVOFLOXACIN]: the MIC50 was found to be 0.03 µg/mL in experiment [6]; 16 µg/mL in experiment [13]; 0.03 µg/mL in experiment [7]; 16 µg/mL in experiment [14]; 0.03 µg/mL in experiment [16]; 0.5 µg/mL in experiment [17]. The MIC50 in [10] is 0.25 µg/mL; in experiment [18], 1 µg/mL; in experiment [19], 1 µg/mL; in [21], no more than 0.12 µg/mL; in experiment [22] it was 0.25 µg/mL; in [23], greater than 16 µg/mL. Moreover, the figures for the MIC50 in experiment [24], in experiment [25] and in [12] were 0.015 µg/mL, 0.5 µg/mL and greater than 0.25 µg/mL, respectively. The MIC90 in [13] was greater than 16 µg/mL; in experiment [7] it was 0.5 µg/mL; in experiment [16], 0.06 µg/mL; in experiment [17], 1 µg/mL; in experiment [10], greater than 8 µg/mL; in experiment [18], 1 µg/mL. Moreover, the MIC90 in [19] was 1 µg/mL; in experiment [21], no more than 0.12 µg/mL; in experiment [22] it was greater than 16 µg/mL; in [23], greater than 16 µg/mL; in [24] it was 0.03 µg/mL; in [25], greater than 8 µg/mL. This compound displayed an MIC90 in experiment [12] greater than 2 µg/mL. In addition, the MIC in [15] was 0.015 µg/mL; in experiment [20], 0.5 µg/mL.
As to `C[C@@H](O)[C@H]1C(=O)N2C(C(=O)O)=C(S[C@@H]3CN[C@H](C(=O)N(C)C)C3)[C@H](C)[C@H]12` [MEROPENEM], in experiment [21], the MIC50 came out at 0.008 µg/mL (≈ 0.0209 µM) and the MIC90 worked out at 0.015 µg/mL (≈ 0.0391 µM).
With `Cc1ncc([N+](=O)[O-])n1CCO` [METRONIDAZOLE], the results for the MIC50 in experiment [5] and in experiment [11] were 0.5 µg/mL (≈ 2.92 µM) and greater than 64 µg/mL, respectively. Also, the results for the MIC90 in experiment [5] and in experiment [11] were 0.5 µg/mL (≈ 2.92 µM) and greater than 64 µg/mL, respectively.
In experiment [21], `CN(C)c1ccc(O)c2c1C[C@H]1C[C@H]3[C@H](N(C)C)C(O)=C(C(N)=O)C(=O)[C@@]3(O)C(O)=C1C2=O` [MINOCYCLINE] yielded an MIC50 of 0.12 µg/mL (≈ 0.262 µM) and an MIC90 of 0.12 µg/mL (≈ 0.262 µM).
Consider `Cc1onc(-c2ccccc2)c1C(=O)N[C@@H]1C(=O)N2[C@@H]1SC(C)(C)[C@@H]2C(=O)O` [OXACILLIN], for which, in [14], the MIC50 was greater than 16 µg/mL and the MIC90 was greater than 16 µg/mL. In experiment [22], this compound displayed an MIC50 of 0.5 µg/mL (≈ 1.25 µM) and an MIC90 of 0.5 µg/mL (≈ 1.25 µM).
In experiment [26], `CN(C)[C@@H]1C(O)=C(C(N)=O)C(=O)[C@@]2(O)C(O)=C3C(=O)c4c(O)cccc4[C@@](C)(O)[C@H]3C[C@@H]12` [TETRACYCLINE] came in with an MIC50 of 0.25 µg/mL (≈ 0.563 µM) and an MIC90 of 1 µg/mL (≈ 2.25 µM).
